From ChEMBL document CHEMBL1687848, “In vitro effect of qnrA1, qnrB1, and qnrS1 genes on fluoroquinolone activity against isogenic Escherichia coli isolates with mutations in gyrA and parC” (2011) come the findings set out here.

Common to all, as to assay type: functional
Assay [1] deals with Escherichia coli. In words: Antibacterial activity against Escherichia coli ATCC 25922 assessed as mutant prevention concentration.
The subject of assay [2] is Escherichia coli. In words: Antibacterial activity against Escherichia coli ATCC 25922 expressing qnrS gene and pBK-QnrS1 assessed as earliest time required to resistant colonies visible one step below mutant prevention concentration.
The test system of assay [3] is Escherichia coli. In words: Ratio of mutant prevention concentration to MIC for qnrS gene expressing Escherichia coli ATCC 25922 harboring GyrA S83L mutant and pBK-QnrS1. The essentials: (§1)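 MIC: broth microdilution per CLSI, in duplicate. The ratio is MPC over MIC. Strains are E. coli ATCC 25922 or its GyrA Ser83Leu gene-replacement mutant, with qnr genes on pBK-CMV introduced by electroporation.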

Assay [4] relates to Escherichia coli. In words: Antibacterial activity against Escherichia coli ATCC 25922 expressing qnrB gene and pBK-QnrB1 assessed as resistant colonies recovered one step below mutant prevention concentration. The essentials:
(§2)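 Resistant colonies recovered from Mueller-Hinton plates one concentration step below the MPC for each fluoroquinolone were retested for MIC. Mutants taken from plated concentrations closest to the MPC had the QRDRs of gyrA and parC analysed.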

Assay [5] relates to Escherichia coli. In words: Antibacterial activity against qnrB gene expressing Escherichia coli ATCC 25922 harboring GyrA S83L mutant and pBK-QnrB1 assessed as resistant colonies recovered one step below mutant prevention concentration. The procedure, abridged: as §2
Assay [6] concerns Escherichia coli. In words: Antibacterial activity against Escherichia coli ATCC 25922 harboring GyrA S83L mutant and ParC S80R mutant by broth microdilution method. In general terms: In broth dilution the organism is exposed to a series of concentrations in liquid medium.
Assay [7] relates to Escherichia coli. In words: Ratio of mutant prevention concentration to MIC for Escherichia coli ATCC 25922 harboring GyrA S83L mutant. The essentials: as §1
Assay [8] deals with Escherichia coli. In words: Ratio of mutant prevention concentration to MIC for Escherichia coli ATCC 25922 expressing qnrA gene and pBK-QnrA1. The essentials: as §1
In assay [9] the test system is Escherichia coli. In words: Antibacterial activity against Escherichia coli ATCC 25922 harboring GyrA S83L mutant assessed as resistant colonies recovered one step below mutant prevention concentration. The essentials: as §2
Assay [10] relates to Escherichia coli. In words: Antibacterial activity against Escherichia coli ATCC 25922 by broth microdilution method.
Assay [11] relates to Escherichia coli. In words: Ratio of mutant prevention concentration to MIC for qnrA gene expressing Escherichia coli ATCC 25922 harboring GyrA S83L mutant and pBK-QnrA1. The essentials: as §1
Assay [12] relates to Escherichia coli. In words: Antibacterial activity against Escherichia coli ATCC 25922 expressing qnrS gene and pBK-QnrS1 by broth microdilution method.
Assay [13] relates to Escherichia coli. In words: Ratio of mutant prevention concentration to MIC for Escherichia coli ATCC 25922 expressing qnrS gene and pBK-QnrS1. The procedure, abridged:
as §1

Values after ≈ are worked out from the molar mass of the structure shown.

Usually MIC stands for the smallest concentration in the dilution series that meets the test's criterion for growth inhibition. A word on the MBC: it is the lowest tested concentration that kills the bacteria rather than only halting them.

For `CCn1cc(C(=O)O)c(=O)c2cc(F)c(N3CCNCC3)cc21` [NORFLOXACIN], the Activity in [1] worked out at 4 µg/mL. Also, the Time in [2] came out at 24 h. Besides, the Ratio in assay [3] stood at 16; in assay [7], 32; in [8] it was 16; in assay [11], 16; in assay [13], 16. Besides, the minimal inhibitory concentration (MIC) in [4] was 0.5 mg/L (≈ 1.57 µM); in assay [5] it was 2 mg/L (≈ 6.26 µM); in [6], 2 mg/L (≈ 6.26 µM); in assay [9], 2 mg/L (≈ 6.26 µM); in [10] it was 0.015 mg/L (≈ 0.047 µM); in assay [12], 0.5 mg/L (≈ 1.57 µM). For the same molecule, the results for the MBC in assay [6], in assay [10] and in [12] were 2 mg/L (≈ 6.26 µM), 0.03 mg/L (≈ 0.0939 µM) and 1 mg/L (≈ 3.13 µM), respectively.
